Screening data as filed in PubChem.
Calb biofilm kill: mixture kills Candida albicans biofilm cells. C. albicans biofilm persisters + clotrimazole, fluorescence viability; primary screen in compound mixtures of four per well. inhibition, % at 7.6 µM. 120,000 tested, 0.02% active;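 active means inhibition above 30.3% in the primary screen of four-compound pools, then above 30% when the compound was retested; inconclusive means passed the primary limit but could not be retested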;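 further: compounds exposed to preformed 24 h biofilms for 48 h; 0% = untreated biofilm control and 100% = clotrimazole plus chlorhexidine kill blank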
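Test system: C. albicans CAF4-2 wild-type biofilms; buffer or medium: RPMI/MOPS medium, pH 7.0; schedule: 24 h biofilm formation, then 48 h compound exposure, 37 °C; detection: Alamar Blue fluorescence; measure: percent inhibition of biofilm viability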
Pf gametocyte: kills late stage P. falciparum gametocytes. inhibition, % at 10.9 µM. P. falciparum stage V gametocytes, ATP luminescence, 24 h. 150,000 tested, 0.065% active;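 active means inhibition above the mean plus 3 SD of compounds within the control limits, set per campaign, cut at about 38% in these data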;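 further: 0% = DMSO wells and 100% = medium only without gametocytes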
ROMK primary: modulators of human ROMK potassium channel. Tet-inducible ROMK, thallium flux fluorescence; actives lie on both sides. P48048. 130,000 tested, 2% active. B-score at 10 µM;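 active means signal ratio slope over the read window, or its plate-corrected B-score, at least 3 SD from the plate mean, either direction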;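 further: B-score of the F/F0 ratio slope over 7 to 12 s after thallium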
Target sequence (P48048 whole entry, looked up): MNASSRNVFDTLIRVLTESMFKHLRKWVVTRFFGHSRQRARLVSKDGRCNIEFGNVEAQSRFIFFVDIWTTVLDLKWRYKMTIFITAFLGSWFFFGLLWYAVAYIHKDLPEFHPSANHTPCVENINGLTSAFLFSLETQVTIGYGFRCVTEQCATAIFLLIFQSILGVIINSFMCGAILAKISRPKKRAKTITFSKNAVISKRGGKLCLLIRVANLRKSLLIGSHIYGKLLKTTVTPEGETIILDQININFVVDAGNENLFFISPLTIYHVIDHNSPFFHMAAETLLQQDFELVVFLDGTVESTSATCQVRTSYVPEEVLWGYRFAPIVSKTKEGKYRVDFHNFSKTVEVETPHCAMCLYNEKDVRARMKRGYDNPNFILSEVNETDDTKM
ROMK hit retest: retested hit modulating human ROMK potassium channel | shares compounds with ROMK primary | ROMK thallium flux, fluorescence ratio; active compounds read low | normalized thallium flux (F/F0 slope) at 10 µM | 3,000 tested, 54% active | AID 1917;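 active means Flux at 10 µM at least 3 SD below or above vehicle control mean in one or both replicates; inconclusive means no clear call, values can overlap the other calls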
Active calls of the source: *; ? = inconclusive; . = no result shown. This is one part of a sample in which hits are shown more often than they occur.

SMILES	Calb biofilm kill	Pf gametocyte	ROMK primary	ROMK hit retest
FC(F)(F)c1cccc(NC(=S)NNC(=S)Nc2cccc(C(F)(F)F)c2)c1	15	.	.	.
O=C(C[n+]1cc(-c2ccc(Br)cc2)n2c1CCCCC2)c1ccccc1	15	17	-3*	0.068*
NC(=O)c1ccc(NC(=O)COC(=O)C2(c3ccccc3F)CCCC2)cc1	6	11	-13*	0.079
CCOC(=O)c1[nH]c(C)c(C(=O)N2CCc3ccccc32)c1C	.	.	3.2*	0.082
O=C(Cn1c(=O)oc2cccnc21)Nc1ccc(C(F)(F)F)cc1	6	-6	-0.023	.
c1ccc(CCNc2ncnc3ccccc23)cc1	13	-3	-3.7*	0.076
CC(/C=N/NC(=O)c1n[nH]c2c1CCC2)=C\c1ccccc1	.	23	5.5*	0.09
Cn1c(CCc2ccccc2)nnc1SCC(=O)N1CCCC1	.	-7	.	.
Cc1ccc(NC(=O)Cn2nnc3ccccc3c2=O)cc1C	12	4	-0.057	.
Cc1cc(O)c(C(C)C)cc1C1(c2cc(C(C)C)c(O)cc2C)OC(=O)c2ccccc21	8	.	.	.
Cn1ncc(C(N)=O)c1NC(=S)NC(=O)c1ccc(Br)o1	14	-24	1*	0.081
CN(C)Cc1nc2ccccc2c(=O)n1CC#N	12	3	0.94	.
COC(=O)Cc1c(C)c2ccc(OCC(=O)N(C)C)cc2oc1=O	.	0	1.4*	0.071
CCn1c(=O)c([N+](=O)[O-])c(NCC2CCCO2)c2ccccc21 (stereo not drawn)	25	12	.	.
CCCOc1ccc(C(=O)Nc2nc(C)c(Cc3ccc4c(c3)OCO4)s2)cc1	15	-26	1.2	.
O=S(=O)(Nc1cccc(-c2cn3cccnc3n2)c1)c1ccccc1	15	.	-0.93	.
Cc1nnc(SCc2c(Cl)cccc2Cl)n(N)c1=O	-2	-2	-2.9*	0.061*
CCCOc1ccc(C(=O)NCC(c2ccco2)N(C)C)cc1OC (stereo not drawn)	19	.	-0.28	.
NC(=O)c1sc2nccc(Nc3ccccc3)c2c1N	.	-11	.	0.06*
O=C(Nc1ccn([C@H]2CC[C@@H](CO)O2)c(=O)n1)c1ccccc1	10	-14	.	.
CCOC(=O)c1cnc(-n2nc(C)cc2C)nc1NC1CCCCC1	.	.	-4.7*	0.056*
CCc1ccc(C(=O)COC(=O)C(CCSC)NC(=O)c2ccccc2)cc1 (stereo not drawn)	16	.	.	.
N#Cc1nc(COc2cccc(Cl)c2)oc1NCc1ccncc1	.	-7	-1.5	.
CCOC(=O)C1(Cc2cccc(OC)c2)CCN(CC2CC=CCC2)CC1 (stereo not drawn)	-4	.	.	.
O=C(Nc1ccc2snnc2c1)N1CCOCC1	.	.	.	?
SMILES	Calb biofilm kill	Pf gametocyte	ROMK primary	ROMK hit retest
O=C(Cc1cccc2ccccc12)N/N=C/c1ccc(F)cc1	.	.	0.2	.
COc1ccc(-n2c(C)c([N+](=O)[O-])c3ccc(O)c(CN(C)C)c32)cc1	.	.	.	0.033*
Cc1cc(C)cc(NC(=O)C(C)N2C(=O)c3ccccc3C2=O)c1 (stereo not drawn)	.	-28	.	.
O=C(NCc1ccncc1)/C(=C/c1cccc([N+](=O)[O-])c1)NC(=O)c1ccccc1	13	-1	.	.
Cc1ccc(-c2nnnn2-c2ccccc2C(=O)O)cc1	.	11	.	.
NC(=O)c1cccc(S(=O)(=O)N2CCCCC2)c1	.	.	0.38	.
Cc1ccc(C(=O)N/C(=C\c2ccc(-c3ccc(Cl)cc3)o2)C(=O)NCCCN(C)C)cc1	-13	6	-2.8	.
N#CC(C#N)=C1C=CC=CN1/C(=C\c1ccco1)C(=O)c1ccc(Cl)cc1	9	24	-3*	0.045*
COc1ccccc1Sc1nc(-c2ccccn2)ncc1OC	16	5	0.44	.
CCOC(=O)C1=C(CC)Nc2ccccc2N/C1=N\S(=O)(=O)c1cc(Br)ccc1Br	7	20	1.2	.
CN1C(=O)/C(=C/C=C2\SCCN2C)SC1=S	11	.	-3*	0.057*
Cc1cc(/C=N\NC(=O)COc2cccc3cccnc23)c(C)n1-c1ccccc1	13	-1	0.032	.
CN(C)c1nc(C=C(C#N)C#N)c(Cl)n1-c1ccc(F)cc1	15	-2	-3.9*	0.059*
CCN(CC)c1ccc(/C=C2\C(=O)N(c3nnc(C)c(=O)[nH]3)N=C2C)cc1	19	-33	.	0.029*
O=S(=O)(c1cccc(S(=O)(=O)N2CCCC2)c1)c1cccc(S(=O)(=O)N2CCCC2)c1	.	.	-5.7*	0.066*
CCn1c(O)c(/C=N/N=C2CCCCC2)c2cc(C3=NNC(=O)CC3)ccc21	20	-9	.	0.067*
O=C1CC(C(F)(F)F)=NN1	20	-9	.	.
Cc1oc(-c2cccs2)nc1CN1CC[C@@](O)(c2ccccc2)[C@H]2CCCC[C@@H]21	20	6	-1.7	.
CCOc1ccc(NC(=S)NNC(=O)CC(C)O)cc1 (stereo not drawn)	11	-4	0.11	.
COc1ccc(CC(=O)Nc2cccc(-c3nnc(-c4ccccc4)o3)c2)cc1OC	.	.	.	0.064*
O=[N+]([O-])c1ccc2nc(CN3CCCCC3)[nH]c2c1	1	18	0.56	.
Cc1nc2ccccc2nc(C)c1=NOCc1ccccc1Cl	6	.	-0.00059	.
C=CCNC(=O)CC(=O)N/N=C/c1cccc(C)c1	18	17	0.095	.
O=C(CN1CCN(c2cccc(C(F)(F)F)c2)CC1)NCc1ccccc1	.	-1	.	.
COC(=O)CSc1nnc(-c2ccc(NS(=O)(=O)c3ccccc3)cc2)o1	.	-1	-3.5*	0.056*
SMILES	Calb biofilm kill	Pf gametocyte	ROMK primary	ROMK hit retest
COc1cccc(-c2csc(N3CCN(C(=O)Nc4ccccc4Cl)CC3)n2)c1	24	-3	-0.44	.
Clc1ccc(CNc2ccc3nnc(-c4ccccc4)n3n2)cc1	16	.	0.99	.
C=CCn1c(-c2cccn(Cc3ccc(Cl)cc3Cl)c2=O)n[nH]c1=S	.	10	.	.
Cc1cc(C)cc(-n2c(C)cc(/C=N/NC(=O)c3ccncc3)c2C)c1	10	-5	0.73	.
CC1CCCCN1CCCNC(=O)c1ccc2c(=O)n(CCc3ccccc3)c(=O)[nH]c2c1 (stereo not drawn)	.	.	-3*	?
COCCCN1C(=O)CS/C1=N\S(=O)(=O)c1ccccc1	2	1	.	.
COC(=O)c1cc(C(=O)N2CCN(c3ccccc3OC)CC2)cc([N+](=O)[O-])c1	7	-14	-1.3	.
O=C(Nc1cccnc1)c1ccc(Cl)c(S(=O)(=O)N2CCCCCC2)c1	.	.	.	?
CC(=O)OC(COc1ccccc1)Cn1cnc2cc(C)c(C)cc21 (stereo not drawn)	9	28	-0.51	.
O=C(C[n+]1cc(-c2ccc(Cl)cc2)n2c1CCCCC2)c1ccccc1	27	1	.	.
COCCCNC(=O)c1ccc(OC)c(OC2CCN(C(C)C)CC2)c1	.	7	.	.
COc1ccc(CNC(=O)c2ccc(N3CCCC3=O)cc2)cc1	.	.	-0.032	.
OC(COCc1cccs1)CN1CCN(c2ccccc2Cl)CC1 (stereo not drawn)	12	-4	.	.
COc1ccc(C(=O)NCc2ccc(-n3cccc3)cc2)cc1OC	18	-10	0.38	.
